Measured values: article PMC2904523 (Journal of medicinal chemistry, 2010)

Key:
HIV-1 IIIB = assay: HIV growth inhibition assay in H9 lymphocytes; details: for EC50 (concentration that causes 50% inhibition of HIV-1 IIIB replication): HIV-1 IIIB in H9 cells, Panacos, average of three independent assays; for selectivity ratio at 6 days: human, SI (selective index) = CC50/EC50, HIV-1 IIIB in H9 cells
[1] = tested on: RT of HIV-1DH012 (lysate); assay: RT enzymatic inhibition; assay type: biochemical; details: RT from HIV-1DH012 lysate; Figure 3; average of three assays
In short: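 Reverse transcriptase came from a lysate of HIV-1DH012, a primary viral isolate. Enzyme activity was measured at various test compound concentrations with a commercial colorimetric HIV-1 RT kit, following the manufacturer's protocol. Each value is the average of three independent assays.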

Row | SMILES | EC50 (concentration that causes 50% inhibition of HIV-1 IIIB replication) (HIV-1 IIIB) | selectivity ratio at 6 days (HIV-1 IIIB) | RT inhibition activity [1]
1 | Cc1cc(Br)cc(C)c1Oc1ccc([N+](=O)[O-])c(Nc2ccc(C#N)cc2)c1 [Compound 24, 5-(4″-Bromo-2″,6″-dimethylphenoxy)-N-(4′-cyanophenyl)-2-nitroaniline] | sub-micromolar level | 113 to 313 | 
2 | Cc1cc(Br)cc(C)c1Oc1cc(Nc2ccc(C#N)cc2)c(N)cc1N [Compound 32, 5-(4″-Bromo-2″,6″-dimethylphenoxy)-N^1-(4′-cyanophenyl)benzene-1,2,4-triamine] | sub-micromolar level |  | 
3 | Cc1cc(C#N)cc(C)c1Oc1nc(Nc2ccc(C#N)cc2)nc(N)c1Br [Compound 4, etravirine, reference compound] |  |  | potently inhibited RT activity
4 | Cc1cccc(C)c1Oc1cc(Nc2ccc(C#N)cc2)c([N+](=O)[O-])cc1[N+](=O)[O-] [Compound 20, N-(4′-Cyanophenyl)-5-(2″,6″-dimethylphenoxy)-2,4-dinitroaniline] | sub-micromolar level | 113 to 313 | 
5 | Cc1cc(Br)cc(C)c1Oc1cc(Nc2ccc(C#N)cc2)c(N)cc1[N+](=O)[O-] [Compound 36, 5-(4″-Bromo-2″,6″-dimethylphenoxy)-N^1-(4′-cyanophenyl)-4-nitrobenzene-1,2-diamine] |  | > 2800 | 
6 | Cc1cc(Br)cc(C)c1Oc1cc(Nc2ccc(C#N)cc2)c([N+](=O)[O-])cc1[N+](=O)[O-] [Compound 19, 5-(4″-Bromo-2″,6″-dimethylphenoxy)-N-(4′-cyanophenyl)-2,4-dinitrsoaniline] | sub-micromolar level |  | 
7 | Cc1cc(C#N)cc(C)c1Oc1ccc([N+](=O)[O-])c(Nc2ccc(C#N)cc2)c1 [Compound 26, 5-(4″-Cyano-2″,6″-dimethylphenoxy)-N-(4′-cyanophenyl)-2-nitroaniline] | sub-micromolar level |  | 
8 | Cc1cc(C#N)cc(C)c1Oc1cc(Nc2ccc(C#N)cc2)c(N)cc1[N+](=O)[O-] [Compound 37, 5-(4″-Cyano-2″,6″-dimethylphenoxy)-N^1-(4′-cyanophenyl)-4-nitrobenzene-1,2-diamine] |  |  | potently inhibited RT activity
9 | Cc1cc(C)c(Oc2cc(Nc3ccc(C#N)cc3)c([N+](=O)[O-])cc2[N+](=O)[O-])c(C)c1 [Compound 22, N-(4′-Cyanophenyl)-2,4-dinitro-5-(2″,4″,6″-trimethylphenoxy)aniline] | sub-micromolar level | 113 to 313 | 
10 | Cc1cc(C#N)cc(C)c1Oc1cc(Nc2ccc(C#N)cc2)c(N)cc1N [Compound 34, 5-(4″-Cyano-2″,6″-dimethylphenoxy)-N^1-(4′-cyanophenyl)benzene-1,2,4-triamine] |  |  | potently inhibited RT activity
